Laboratory results as given in article PMC8958509 (Journal of Medicinal Chemistry, 2022).

Legend:
[1] = test system: H. pylori contemporary clinical isolates; test: MIC against contemporary clinical isolates; assay type: cell-based, Helicobacter pylori
[2] = test system: C. difficile contemporary clinical isolates; test: MIC against contemporary clinical isolates; assay type: cell-based, Clostridioides difficile
[3] = test system: C. difficile UNT103-1 (VA11); test: Hamster C. difficile infection model; assay type: in vivo, Golden Syrian hamsters
In short: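 Male Golden Syrian hamsters (80-90 g), singly housed, were infected orally by gavage three times with a sporulation-medium culture diluted to OD600 1 (~1.0 × 10^9 CFU/mL). […] Starting 18 h later (day 2), test compound, comparators or vehicle were given QD by oral gavage for 5 days. Survival was monitored through day 21.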

[4] = test system: C. difficile MMX 4381; test: Spontaneous resistance frequency and MPC; assay type: cell-based, Clostridioides difficile
[5] = test system: G. vaginalis contemporary clinical isolates; test: MIC against contemporary clinical isolates; assay type: cell-based, Gardnerella vaginalis
[6] = Tissue distribution; assay type: in vivo, Sprague–Dawley rats
[7] = test system: H. pylori MMX 3719; test: Spontaneous resistance frequency and MPC; assay type: cell-based, Helicobacter pylori
[8] = test system: H. pylori Rif-resistant, Mtz-resistant strains; test: MIC comparison, H. pylori resistant mutant panel; assay type: cell-based, Helicobacter pylori
[9] = test system: G. Vaginalis MMX 5973; test: Spontaneous resistance frequency and MPC; assay type: cell-based, Gardnerella vaginalis
[10] = test system: H. pylori SS1 (CagA+, VacA+); test: Mouse H. pylori infection model; assay type: in vivo, C57/BL6 mice; conditions: 45 mg/kg bid oral, 7 days, day 7
In short: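 Male C57/BL6 mice (20-25 g) received 0.25 mL gavage inocula on three days (6.40, 6.90, 7.15 log₁₀ CFU). Inocula were 5-day Columbia laked-horse-blood-agar growth suspended in saline to OD530 1.5-2.0. From 7 days post-inoculation, test compound, controls or vehicle were dosed bid by gavage for 7 days. Stomach CFU were counted ~18-20 h post-dose on Dent-supplemented plates (microaerobic, 37 °C, 6-7 days); LOQ <2.35 log₁₀ CFU/stomach.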

[11] = test system: clinical isolates of H. pylori, C. difficile, and G. vaginalis; test: MIC against contemporary clinical isolates; assay type: cell-based
[12] = H. pylori isolates China (N = 49)
[13] = C. difficile isolates China (N = 46)
[14] = C. difficile isolates USA (N = 50)
[15] = C. difficile MMX 4381, conc. 1 μg/mL
[16] = C. difficile MMX 4381, conc. 2 μg/mL
[17] = C. difficile MMX 4381, conc. 4 μg/mL
[18] = H. pylori MMX 3719, conc. 0.5 μg/mL
[19] = H. pylori MMX 3719, conc. 1 μg/mL
[20] = H. pylori MMX 3719, conc. 2 μg/mL
[21] = H. pylori MMX 3719, conc. 4 μg/mL
[22] = G. Vaginalis MMX 5973, conc. 0.5 μg/mL
[23] = G. Vaginalis MMX 5973, conc. 1 μg/mL
[24] = G. Vaginalis MMX 5973, conc. 2 μg/mL
[25] = G. Vaginalis MMX 5973, conc. 4 μg/mL

In the case of `CO[C@H]1/C=C/O[C@@]2(C)Oc3c(C)c(O)c4c(O)c(c(/C=N/N5CCN(C)CC5)c(O)c4c3C2=O)NC(=O)/C(C)=C\C=C\[C@H](C)[C@H](O)[C@@H](C)[C@@H](O)[C@@H](C)[C@H](OC(C)=O)[C@@H]1C` [rifampin, reference compound], the MIC range [1, 12] is reported as ≤0.06 to 64 µg/mL.

In the case of `Cc1ncc([N+](=O)[O-])n1CCO` [metronidazole, reference compound], the MIC range [2, 13] is reported as ≤0.06 to 32 µg/mL, the MIC range [2, 14] is reported as 0.12 to 4 µg/mL and the mortality ([3]; 100 mg/kg QD oral, by day 4) is reported as 100%.

For `CO[C@H]1/C=C/O[C@@]2(C)Oc3c(C)c(O)c4c(c3C2=O)C2=NC3(CCN(CCn5c([N+](=O)[O-])cnc5C)CC3)NC2=C(NC(=O)/C(C)=C\C=C\[C@H](C)[C@H](O)[C@@H](C)[C@@H](O)[C@@H](C)[C@H](OC(C)=O)[C@@H]1C)C4=O` [Compound 10, 4-Deoxy-3,4-[2-spiro-[1-[2-(2-methyl-5-nitro-imidazol-1-yl)ethyl]-piperidin-4-yl]]-(1H)-imidazo-(2,5-dihydro)rifamycin S], the “resistant colonies identified, test 1” value ([4]; C. difficile MMX 4381, conc. 0.5 μg/mL) was 0, the spontaneous resistance frequency ([4]; C. difficile MMX 4381, conc. 0.5 μg/mL, inoculum 1.23 × 10^9 CFU) was 8 × 10^–10 and the “resistant colonies identified, mean” value [4, 15] was 0. For the same compound, the “resistant colonies identified, test 1” value [4, 15] was 0, the “resistant colonies identified, test 2” value [4, 15] was 0 and the spontaneous resistance frequency [4, 15] was <8 × 10^–10. The “resistant colonies identified, mean” value [4, 16] was 0, the “resistant colonies identified, test 1” value [4, 16] was 0 and the “resistant colonies identified, test 2” value [4, 16] was 0. The spontaneous resistance frequency [4, 16] was <8 × 10^–10, the “resistant colonies identified, mean” value [4, 17] was 0 and the “resistant colonies identified, test 1” value [4, 17] was 0. For the same compound, the “resistant colonies identified, test 2” value [4, 17] was 0, the spontaneous resistance frequency [4, 17] was <8 × 10^–10 and the “spontaneous frequency of mutation” value ([4]; C. difficile MMX 4381, lowest concentration tested) was 8 × 10^–10. The MIC range ([5]; G. vaginalis isolates China (N = 24)) was ≤0.004 to 0.06 µg/mL, the MIC range ([5]; G. vaginalis isolates USA (N = 101)) was ≤0.004 to 0.06 µg/mL and the TNP-2198 concentration ([6]; ascites fluid, 24 h) was “BLOQ”. For the same compound, the TNP-2198 concentration ([6]; brain, 12 h) was “BLOQ”, the TNP-2198 concentration ([6]; brain, 24 h) was “BLOQ” and the TNP-2198 concentration ([6]; plasma, 24 h) was “BLOQ”. The TNP-2198 concentration ([6]; stomach content, 0.5 h) was 3,264,000 ng/g, the TNP-2198 concentration ([6]; stomach content, 2 h) was 1,750,320 ng/g and the TNP-2198 concentration ([6]; vaginal tissue, 24 h) was “BLOQ”. For the same compound, the “spontaneous frequency of mutation” value ([7]; H. pylori MMX 3719, all concentrations tested) was < 5 × 10^–9 μg/mL, the “resistant colonies identified, mean” value [7, 18] was 0 and the “resistant colonies identified, test 1” value [7, 18] was 0. The “resistant colonies identified, test 2” value [7, 18] was 0, the spontaneous resistance frequency ([7]; H. pylori MMX 3719, conc. 0.5 μg/mL, inoculum 1.90 × 10^8 CFU) was <5 × 10^–9 and the “resistant colonies identified, mean” value [7, 19] was 0. For the same compound, the “resistant colonies identified, test 1” value [7, 19] was 0, the “resistant colonies identified, test 2” value [7, 19] was 0 and the spontaneous resistance frequency [7, 19] was <5 × 10^–9. For the same compound, the “resistant colonies identified, mean” value [7, 20] was 0, the “resistant colonies identified, test 1” value [7, 20] was 0 and the “resistant colonies identified, test 2” value [7, 20] was 0. The spontaneous resistance frequency [7, 20] was <5 × 10^–9, the “resistant colonies identified, mean” value [7, 21] was 0 and the “resistant colonies identified, test 1” value [7, 21] was 0. For the same compound, the “resistant colonies identified, test 2” value [7, 21] was 0, the spontaneous resistance frequency [7, 21] was <5 × 10^–9 and the MIC range [2, 13] was ≤0.06 to 2 µg/mL. For the same compound, the MIC range [2, 14] was ≤0.002 to 4 µg/mL, the “fold more active than the 1:1 molar combination of the parent drugs” value ([8]; Mtz-resistant strain (CB1573)) was 1- to 125 fold and the “fold more active than the 1:1 molar combination of the parent drugs” value ([8]; Rif-resistant strains (CB1902, CB1903 and CB1614)) was 4- to 128 fold. For the same compound, the “fold more active than Rif, Rbt, or Mtz” value ([8]; dual Rif-resistant, Mtz-resistant strains (CB1771 and CB1893)) was 32- to 64 fold, the “resistant colonies identified, mean” value [9, 22] was 0 and the “resistant colonies identified, test 1” value [9, 22] was 0. The “resistant colonies identified, test 2” value [9, 22] was 0, the spontaneous resistance frequency ([9]; G. Vaginalis MMX 5973, conc. 0.5 μg/mL, inoculum 4.50 × 10^8 CFU) was <2 × 10^–9 and the “resistant colonies identified, mean” value [9, 23] was 0. The “resistant colonies identified, test 1” value [9, 23] was 0, the “resistant colonies identified, test 2” value [9, 23] was 0 and the spontaneous resistance frequency [9, 23] was <2 × 10^–9. The “resistant colonies identified, mean” value [9, 24] was 0, the “resistant colonies identified, test 1” value [9, 24] was 0 and the “resistant colonies identified, test 2” value [9, 24] was 0. The spontaneous resistance frequency [9, 24] was <2 × 10^–9, the “resistant colonies identified, mean” value [9, 25] was 0 and the “resistant colonies identified, test 1” value [9, 25] was 0. The “resistant colonies identified, test 2” value [9, 25] was 0, the spontaneous resistance frequency [9, 25] was <2.00 × 10^–9 and the “spontaneous frequency of mutation” value ([9]; G. vaginalis MMX 5973, all concentrations tested) was < 2 × 10^–9 μg/mL. For the same compound, the MIC range [1, 12] was ≤0.002 to 1 µg/mL, the MIC range ([1]; H. pylori isolates USA (N = 200)) was ≤0.001 to 2 µg/mL and the mortality ([3]; 5 mg/kg QD oral, days 7–9) was 10–30%. It also gave a survival ([3]; 5 mg/kg QD oral, during the 5-day dosing regimen) of 100%, a survival ([3]; 15 mg/kg QD oral days 2–6, through day 21) of 100% and a survival ([3]; 45 mg/kg QD oral days 2–6, through day 21) of 100%. For the same compound, the “mean bacterial stomach titer” value [10] was 1.70 log10 CFU and the MIC90 [11] was < 1 µg/mL.
